Results from ChEMBL document CHEMBL5724801, “EUbOPEN Chemogenomics Library - Multiplex” (2024).
Values joined by “and” are separate entries in the source; they are usually repeats but may differ in a detail not shown here. Equal entries are not always repeated.

System: U2OS
Assay: Multiplex assay against U2OS
Assay type: toxicity, cell-based
Conditions: human
Method in brief: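 Live cells were stained at seeding with Hoechst33342, BioTracker Green Microtubule Cytoskeleton Dye, MitoTracker Red and Annexin V Alexa Fluor 680. Following compound addition, they were imaged on a CQ1 microscope at 37°C and 5% CO2 and gated by CellPathfinder machine learning into Hoechst high-intensity objects or normal cells, with normal cells split into healthy, pyknosed or fragmented nuclei and pyknosed cells into mitotic or apoptotic. Tubulin, mitochondrial-mass and membrane-permeability phenotypes are per cents of healthy-nucleus cells.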

[1] = 12 h, 1 µM, compound concentration 1 uM
[2] = 12 h, 10 µM, compound concentration 10 uM
[3] = 24 h, 1 µM, compound concentration 1 uM
[4] = 24 h, 10 µM, compound concentration 10 uM
[5] = 48 h, 1 µM, compound concentration 1 uM
[6] = 48 h, 10 µM, compound concentration 10 uM

Oc1c(CN2CCN(c3ccccn3)CC2)cc(Cl)c2cccnc12
Population Apoptotic (%) [1]: 95% and 100% | Population Fragmented Nuclei (%) [1]: 24% and 16% | Population Healthy Nuclei (%) [1]: 64% and 78% | Population Hoechst High Intensity Objects (%) [1]: 1% | Population Membrane Permeable-Phenotype (%) [1]: 3% and 13% | Population Mitochondria Different-Phenotype (%) [1]: 1% and 4% | Population Mitotic Cells (%) [1]: 4% and 0% | Population Normal (%) [1]: 98% | Population Pyknosed Nuclei (%) [1]: 10% and 5% | Population Tubulin-Different-Phenotype (%) [1]: 2% and 8% | Total Cell Count [1]: 237 and 93 | Population Apoptotic (%) [2]: 84% and 87% | Population Fragmented Nuclei (%) [2]: 31% and 18% | Population Healthy Nuclei (%) [2]: 56% and 68% | Population Hoechst High Intensity Objects (%) [2]: 2% and 1% | Population Membrane Permeable-Phenotype (%) [2]: 12% and 6% | Population Mitochondria Different-Phenotype (%) [2]: 28% and 35% | Population Mitotic Cells (%) [2]: 15% and 12% | Population Normal (%) [2]: 97% and 98% | Population Pyknosed Nuclei (%) [2]: 11% and 13% | Population Tubulin-Different-Phenotype (%) [2]: 8% and 11% | Total Cell Count [2]: 229 and 118 | Population Apoptotic (%) [3]: 88% and 100% | Population Healthy Nuclei (%) [3]: 64% and 87% | Population Hoechst High Intensity Objects (%) [3]: 1% | Population Membrane Permeable-Phenotype (%) [3]: 3% and 9% | Population Mitochondria Different-Phenotype (%) [3]: 2% and 3% | Population Mitotic Cells (%) [3]: 11% and 0% | Population Normal (%) [3]: 98% | Population Pyknosed Nuclei (%) [3]: 6% and 5% | Population Tubulin-Different-Phenotype (%) [3]: 2% and 7% | Total Cell Count [3]: 270 and 97 | Population Apoptotic (%) [4]: 90% and 100% | Population Fragmented Nuclei (%) [4]: 27% and 29% | Population Healthy Nuclei (%) [4]: 63% and 58% | Population Hoechst High Intensity Objects (%) [4]: 4% and 3% | Population Membrane Permeable-Phenotype (%) [4]: 10% and 9% | Population Mitochondria Different-Phenotype (%) [4]: 14% and 40% | Population Mitotic Cells (%) [4]: 9% and 0% | Population Normal (%) [4]: 95% and 96% | Population Pyknosed Nuclei (%) [4]: 9% and 12% | Population Tubulin-Different-Phenotype (%) [4]: 7% and 6% | Total Cell Count [4]: 238 and 127 | Population Apoptotic (%) [5]: 94% and 87% | Population Fragmented Nuclei (%) [5]: 25% and 14% | Population Healthy Nuclei (%) [5]: 67% and 77% | Population Hoechst High Intensity Objects (%) [5]: 3% and 1% | Population Membrane Permeable-Phenotype (%) [5]: 6% and 7% | Population Mitochondria Different-Phenotype (%) [5]: 3% and 1% | Population Mitotic Cells (%) [5]: 5% and 12% | Population Normal (%) [5]: 96% and 98% | Population Pyknosed Nuclei (%) [5]: 7% | Population Tubulin-Different-Phenotype (%) [5]: 3% and 5% | Total Cell Count [5]: 276 and 111 | Population Apoptotic (%) [6]: 96% and 100% | Population Fragmented Nuclei (%) [6]: 32% and 38% | Population Healthy Nuclei (%) [6]: 57% and 42% | Population Hoechst High Intensity Objects (%) [6]: 2% and 4% | Population Membrane Permeable-Phenotype (%) [6]: 11% and 12% | Population Mitochondria Different-Phenotype (%) [6]: 19% and 41% | Population Mitotic Cells (%) [6]: 3% and 0% | Population Normal (%) [6]: 97% and 95% | Population Pyknosed Nuclei (%) [6]: 10% and 19% | Population Tubulin-Different-Phenotype (%) [6]: 7% and 8% | Total Cell Count [6]: 275 and 144
